# Screening data as filed in PubChem BioAssay.
# TRPC6 inhibitor = mouse TRPC6 channel inhibition; actives 1.1% (n = 310,000); B-score at 10 µM; HEK293-TRPC6, membrane potential dye, ACh-evoked depolarization; hits give low values; AID 2553; Q61143;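 active means B-score under library mean minus 3 SD, initial fluorescence not abnormally high, positive integrated signal ratio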;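 further: B-score derived from integrated fluorescence ratio over the kinetic read; more negative B-score means stronger inhibition of depolarization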
# Target sequence (Q61143 whole entry, looked up): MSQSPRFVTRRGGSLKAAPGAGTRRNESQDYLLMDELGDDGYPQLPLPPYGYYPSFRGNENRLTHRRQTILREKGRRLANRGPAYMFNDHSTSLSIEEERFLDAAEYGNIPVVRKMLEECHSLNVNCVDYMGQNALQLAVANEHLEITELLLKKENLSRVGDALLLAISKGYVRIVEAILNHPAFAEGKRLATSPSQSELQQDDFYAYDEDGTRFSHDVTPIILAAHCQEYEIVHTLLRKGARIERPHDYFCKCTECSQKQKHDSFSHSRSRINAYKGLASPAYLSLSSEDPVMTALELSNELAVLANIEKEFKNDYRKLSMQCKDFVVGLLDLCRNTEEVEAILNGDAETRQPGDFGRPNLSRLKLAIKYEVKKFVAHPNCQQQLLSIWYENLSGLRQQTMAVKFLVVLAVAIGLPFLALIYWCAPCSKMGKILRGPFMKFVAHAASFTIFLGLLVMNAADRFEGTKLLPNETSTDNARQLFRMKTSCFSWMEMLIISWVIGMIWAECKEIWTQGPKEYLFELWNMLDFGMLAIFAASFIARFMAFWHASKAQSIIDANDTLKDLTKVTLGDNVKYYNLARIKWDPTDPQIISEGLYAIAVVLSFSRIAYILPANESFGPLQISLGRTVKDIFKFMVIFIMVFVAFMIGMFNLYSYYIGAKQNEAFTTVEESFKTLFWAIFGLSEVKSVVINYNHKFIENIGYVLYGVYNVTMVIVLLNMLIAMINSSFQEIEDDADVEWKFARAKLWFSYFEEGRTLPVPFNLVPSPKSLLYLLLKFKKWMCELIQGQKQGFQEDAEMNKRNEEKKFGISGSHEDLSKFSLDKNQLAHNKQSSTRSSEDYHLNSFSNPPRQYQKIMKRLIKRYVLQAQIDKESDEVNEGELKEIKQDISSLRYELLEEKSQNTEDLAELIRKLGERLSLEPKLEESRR
# TRPC4 inh = TRPC4 (mouse) channel inhibition; Q9QUQ5; HEK293 TRPC4beta/mu-opioid, DAMGO-evoked Fluo4 calcium flux; hits give low values; B-score at 10 µM; actives 0.39% (n = 300,000); AID 2247;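 active means B-score over 3 SD under the library average, no early fluorescence shift, positive overall ratio signal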
#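 material = TRPC4beta/mu-opioid receptor HEK293 cell line | probe or stimulus = sequential submaximal and maximal DAMGO stimulation | compound dosing = one concentration per compound | measured by = Fluo4 Ca2+ flux fluorescence | evaluation = integrated fluorescence ratio relative to baseline, converted to per-well B score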
# TRPC4 agonist = opens the mouse TRPC4 cation channel; actives 0.49% (n = 310,000); B-score at 10 µM; HEK293 TRPC4beta/mu-opioid, Fluo4 calcium fluorescence; hits give high values; Q9QUQ5;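 active means B-score above 5 SD of library B-scores, and initial fluorescence ratio not above library mean plus 5 SD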;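 further: positive B-score marks a calcium rise read as TRPC4 activation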
#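 Incubation: 45 min room-temperature Fluo4 loading, 110 s read / System: HEK293 cells stably co-expressing mouse TRPC4beta and mu-opioid receptor / Signal: Fluo4 fluorescence, kinetic / Control set: buffer (low) and maximal DAMGO (high) / Measure: integrated baseline-normalised fluorescence ratio, converted to per-well B score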
# Kir21 inh = inhibitors of mouse Kir2.1 inward-rectifier potassium channel. P35561. HEK293-Kir2.1, FluxOR thallium flux fluorescence; hits give low values. B-score at 10 µM. actives 0.85% (n = 310,000);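 active means fluorescence ratio B-score at or below minus 3 SD of library scores, with starting-brightness B-score within 2 SD, cut at about -4.2 in these data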;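 further: channel flux triggered by added potassium and thallium sulfate stimulus; B-score of peak minus minimum fluorescence over baseline after thallium stimulus; more negative B-score means stronger Kir2.1 block with less thallium influx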
# TRPC4 PAM = TRPC4 (mouse) allosteric potentiation; Q9QUQ5; HEK293 TRPC4beta/mu-opioid, DAMGO EC20, Fluo-4 Ca2+ flux; hits give high values; B-score at 10 µM; actives 0.42% (n = 310,000);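 active means B-score of calcium response area above 5 SD of library B-scores, with initial fluorescence ratio within 5 SD of library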;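 further: B-score of integrated fluorescence ratio over time as area under calcium response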
# TRPC6 activator = activators of mouse TRPC6 channel; actives 0.13% (n = 310,000); Q61143; B-score at 10 µM; HEK293-TRPC6 membrane potential dye fluorescence; hits give high values;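 active means B-score of the integrated fluorescence ratio above library mean plus 3 SD, and starting fluorescence ratio within library mean plus 5 SD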;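 further: higher score means more depolarization so channel activation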
# TRPC4 spec 2 = second check of whether TRPC6 inhibitors also affect mouse TRPC4; shares compounds with TRPC6 inhibitor; HEK293 TRPC4/MOR, membrane potential dye fluorescence; channel activated by saturating DAMGO dose; inhibition, % at 10 µM; actives 42% (n = 920); AID 2776;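 active means compounds whose fluorescence signal differed from control wells by over 3 SD, either direction, in both duplicate plates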
# TRPC4 spec = tests whether TRPC6 inhibitors also affect mouse TRPC4. actives 61% (n = 920). HEK293 TRPC4/mu-opioid, membrane potential fluorescence. activity change, negative = inhibition, % at 10 µM. shares compounds with TRPC6 inhibitor;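 active means rise or fall in signal beyond 3 SD of buffer-only wells in both replicate plates, either sign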;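 further: integrated kinetic ratio of fluorescence range over baseline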
# HEK293 MPD ctr 2-1 = second check of TRPC6 inhibitor effects in parental HEK293 cells; shares compounds with TRPC6 inhibitor; signal change vs control, % at 10 µM; actives 31% (n = 920); parental HEK293 membrane potential dye fluorescence; maximal acetylcholine challenge after compound addition;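 active means membrane potential signal moving either way by over 3 SD of the maximum-effect control, in both duplicate plates, meaning non-specific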
# HEK293 MPD ctr-1 = parental HEK293 nonspecific activity of TRPC6 inhibitors. shares compounds with TRPC6 inhibitor. parental HEK293 membrane potential dye fluorescence. membrane potential signal change, % at 10 µM. actives 60% (n = 920). AID 2780;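 active means membrane potential signal shifting up or down by more than 3 SD of buffer-only wells, on both duplicate plates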
# HEK293 MPD ctr-2 = checks TRPC6 modulator effects in parental HEK293 cells. AID 488924. membrane potential signal change, % at 10 µM. actives 51% (n = 2,400). shares compounds with TRPC6 inhibitor. membrane potential dye fluorescence;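 active means membrane potential signal moves up or down beyond 5 SD from buffer-only wells, on both duplicate plates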
# HEK293 MPD ctr 2-2 = second check of TRPC6 modulator effects in parental HEK293 cells. shares compounds with TRPC6 inhibitor. membrane potential dye fluorescence; after compound, maximal acetylcholine stimulation. inhibition, % at 10 µM. actives 14% (n = 2,400). AID 488926;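 active means membrane potential signal drops by more than 5 SD from the mean control signal, in both duplicate plates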;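 further: plate controls were acetylcholine ECmax control wells for no effect and buffer only wells for full effect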
# TRPC4 ctr mod = selectivity of TRPC6 modulators against mouse TRPC4; shares compounds with TRPC6 inhibitor; HEK293 TRPC4/mu-opioid, membrane potential fluorescence; percent change from control (negative = decrease, positive = increase), % at 10 µM; actives 69% (n = 2,400); AID 488927;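 active means membrane potential signal moved up or down beyond 5 SD of buffer control wells, in both duplicate plates, actives on both sides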;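 further: plate controls were assay buffer wells for no effect and DAMGO maximal-effect wells for full effect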
# TRPC4 ctr inh 2 = second selectivity test of TRPC6 modulators against mouse TRPC4; shares compounds with TRPC6 inhibitor; HEK293 TRPC4/mu-opioid, membrane potential dye fluorescence; stimulated with maximal-effect DAMGO; inhibition, % at 10 µM; actives 55% (n = 2,400);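 active means drop in membrane potential signal beyond 5 SD of the control wells in both duplicate plates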;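 further: TRPC4 counter screen for TRPC6 hits run under conditions tuned for TRPC6 not TRPC4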
# TRPC6 inh conf = mouse TRPC6 inhibitor confirmation; inhibition, % at 10 µM; HEK293-TRPC6, membrane potential dye, ACh-evoked depolarization; actives 43% (n = 3,300); shares compounds with TRPC6 inhibitor;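 active means fluorescence ratio falls more than 5 SD below the full-stimulation control mean, in both duplicate runs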;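 further: integrated fluorescence ratio of peak minus minimum over baseline after agonist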
# TRPC6 act conf = confirmation of mouse TRPC6 activators; shares compounds with TRPC6 inhibitor; HEK293-TRPC6 membrane potential dye fluorescence, FDSS; activation, % at 10 µM; actives 11% (n = 2,800); AID 488961;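 active means ratio signal rise beyond 5 SD above unstimulated control wells' mean, seen in both duplicate runs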;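 further: plate controls were buffer EC0 wells for no effect and acetylcholine ECmax response for full effect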
# Active calls of the source: *; i = inactive; / = no result given. Shown are actives, neighbours in structure and some others; about 2.9% of the full set was active somewhere.
SMILES,TRPC6 inhibitor,TRPC4 inh,TRPC4 agonist,Kir21 inh,TRPC4 PAM,TRPC6 activator,HEK293 MPD ctr-2,HEK293 MPD ctr 2-2,TRPC4 ctr mod,TRPC4 ctr inh 2,TRPC6 inh conf,TRPC6 act conf,others
O=C(CN1CCCC(O)C1)N1c2ccccc2Sc2ccc(C(F)(F)F)cc21 (centres undefined),i,i,i,-0.37,i,i,/,/,/,/,/,/,
COC(=O)c1ccc2c(c1)NC1=C(C(=O)CC(C)(C)C1)C(c1ccncc1)N2 (centres undefined),i,i,i,-0.28,i,i,/,/,/,/,/,/,
OCCNc1nc(Nc2ccccc2)nc(Nc2ccccc2)n1,i,i,i,2.2,i,i,/,/,/,/,/,/,
COc1ccc(CCn2c(SCCN3CCCCC3)nc3ccccc3c2=O)cc1OC,-9.2*,i,i,-2.6,i,i,/,/,/,/,59%*,i,TRPC4 spec 2=36%*;TRPC4 spec=-13%*;HEK293 MPD ctr 2-1=i;HEK293 MPD ctr-1=-153%*
COC(=O)c1ccc(Nc2cc(C)nc3ccc(C)cc23)cc1,-7.2*,i,i,-1.5,i,i,/,/,/,/,i,i,TRPC4 spec 2=i;TRPC4 spec=-22%*;HEK293 MPD ctr 2-1=i;HEK293 MPD ctr-1=-299%*
CCCc1nc2ccccc2c(NC(=O)CN(CC)CC)c1CC,i,i,i,0.81,i,i,/,/,/,/,/,/,
C#CCn1cc(/C=N/Nc2nc3ccccc3[nH]2)c2ccccc21,-7.8*,i,i,-6.4*,i,i,-190%*,80%*,-40%*,91%*,74%*,i,
COc1ccc(OCC(O)CN2CCCCCC2)cc1 (centres undefined),i,i,i,0.24,i,i,/,/,/,/,/,/,
CCOC(=O)N1CCN(C(=O)Cn2nc(-c3ccc(Cl)cc3)ccc2=O)CC1,-6.8*,i,i,-0.8,i,i,/,/,/,/,57%*,/,TRPC4 spec 2=i;TRPC4 spec=0.5%*;HEK293 MPD ctr 2-1=i;HEK293 MPD ctr-1=2.3%*
S=c1[nH]nc(Cc2ccccc2)n1Cc1ccco1,-8.3*,i,i,0.59,i,i,/,/,/,/,65%*,i,TRPC4 spec 2=i;TRPC4 spec=i;HEK293 MPD ctr 2-1=14%*;HEK293 MPD ctr-1=i
